# TRPC4 PAM: allosterically enhances the mouse TRPC4 cation channel; HEK293 TRPC4beta/mu-opioid, DAMGO EC20, Fluo-4 Ca2+ flux; stronger effect = higher value; B-score at 10 µM; 310,000 tested, 0.42% active; AID 2227;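 active = B-score of calcium response area above 5 SD of library B-scores, with initial fluorescence ratio within 5 SD of library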;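 also: B-score of integrated fluorescence ratio over time as area under calcium response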
# Target sequence (Q9QUQ5 whole entry, looked up): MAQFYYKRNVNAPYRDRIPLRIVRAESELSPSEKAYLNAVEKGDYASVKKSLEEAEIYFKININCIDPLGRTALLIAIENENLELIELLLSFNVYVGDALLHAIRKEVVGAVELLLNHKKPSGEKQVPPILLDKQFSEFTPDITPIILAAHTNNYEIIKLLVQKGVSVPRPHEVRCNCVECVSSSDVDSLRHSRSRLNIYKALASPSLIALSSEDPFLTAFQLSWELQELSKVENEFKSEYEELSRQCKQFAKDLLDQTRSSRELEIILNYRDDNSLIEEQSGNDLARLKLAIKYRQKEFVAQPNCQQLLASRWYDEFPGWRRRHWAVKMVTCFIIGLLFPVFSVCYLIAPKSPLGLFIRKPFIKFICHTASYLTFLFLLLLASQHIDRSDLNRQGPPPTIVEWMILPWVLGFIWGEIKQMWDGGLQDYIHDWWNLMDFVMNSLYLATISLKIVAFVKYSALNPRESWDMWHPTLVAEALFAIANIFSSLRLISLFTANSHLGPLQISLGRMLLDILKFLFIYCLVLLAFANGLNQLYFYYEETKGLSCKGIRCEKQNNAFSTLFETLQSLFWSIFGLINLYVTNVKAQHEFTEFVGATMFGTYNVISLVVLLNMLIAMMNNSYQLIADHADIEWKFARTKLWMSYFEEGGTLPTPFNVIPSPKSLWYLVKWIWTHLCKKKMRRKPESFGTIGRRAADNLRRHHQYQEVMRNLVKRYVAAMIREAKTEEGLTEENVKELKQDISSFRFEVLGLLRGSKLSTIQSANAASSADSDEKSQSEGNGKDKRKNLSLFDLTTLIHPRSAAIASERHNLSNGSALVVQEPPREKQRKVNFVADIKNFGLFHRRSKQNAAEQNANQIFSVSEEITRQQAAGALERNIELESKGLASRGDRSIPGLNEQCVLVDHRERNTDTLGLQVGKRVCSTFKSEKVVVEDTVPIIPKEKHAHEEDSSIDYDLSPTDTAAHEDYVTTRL
# TRPC6 inhibitor: blocks the mouse TRPC6 cation channel; B-score at 10 µM; Q61143; 310,000 tested, 1.1% active; AID 2553; HEK293-TRPC6, membrane potential dye, ACh-evoked depolarization; stronger effect = lower value;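 active = B-score under library mean minus 3 SD, initial fluorescence not abnormally high, positive integrated signal ratio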;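 also: B-score derived from integrated fluorescence ratio over the kinetic read; more negative B-score means stronger inhibition of depolarization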
# TRPC4 act: activators of mouse TRPC4 channel; HEK293 TRPC4beta/mu-opioid, Fluo4 calcium fluorescence; stronger effect = higher value; B-score at 10 µM; 310,000 tested, 0.49% active; AID 2237;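 active = B-score above 5 SD of library B-scores, and initial fluorescence ratio not above library mean plus 5 SD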;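 also: positive B-score marks a calcium rise read as TRPC4 activation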
#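 Test system: HEK293 cells stably co-expressing mouse TRPC4beta and mu-opioid receptor | Schedule: Fluo4 dye loading 45 min at room temperature, 110 s recording | Measured by: Kinetic Fluo4 calcium fluorescence, 5 s baseline at 1 Hz | Evaluation: B score of integrated ratio | Controls: Buffer (low) and maximal DAMGO (high)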
# TRPC6 act: activates the mouse TRPC6 cation channel | Q61143 | HEK293-TRPC6 membrane potential dye fluorescence; stronger effect = higher value | B-score at 10 µM | 310,000 tested, 0.13% active;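 active = B-score of the integrated fluorescence ratio above library mean plus 3 SD, and starting fluorescence ratio within library mean plus 5 SD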;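 also: higher score means more depolarization so channel activation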
# TRPC4 block: inhibitors of mouse TRPC4 channel | Q9QUQ5 | 300,000 tested, 0.39% active | HEK293 TRPC4beta/mu-opioid, DAMGO-evoked Fluo4 calcium flux; stronger effect = lower value | B-score at 10 µM;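 active = B-score over 3 SD under the library average, no early fluorescence shift, positive overall ratio signal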
#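 Assay system – HEK293 line stably carrying TRPC4beta and mu-opioid receptor · Doses – single dose · Detection – Fluo4 calcium-dye fluorescence, kinetic read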
# TRPC4 spec 2: second check of whether TRPC6 inhibitors also affect mouse TRPC4; shares compounds with TRPC6 inhibitor; HEK293 TRPC4/MOR, membrane potential dye fluorescence; channel activated by saturating DAMGO dose; inhibition, % at 10 µM; 920 tested, 42% active;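 active = compounds whose fluorescence signal differed from control wells by over 3 SD, either direction, in both duplicate plates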
# TRPC4 spec: mouse TRPC4 off-target activity of TRPC6 inhibitors; AID 2777; 920 tested, 61% active; HEK293 TRPC4/mu-opioid, membrane potential fluorescence; activity change, negative = inhibition, % at 10 µM; shares compounds with TRPC6 inhibitor;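 active = rise or fall in signal beyond 3 SD of buffer-only wells in both replicate plates, either sign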;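 also: integrated kinetic ratio of fluorescence range over baseline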
# HEK293 MPD ctr 2-1: second check of TRPC6 inhibitor effects in parental HEK293 cells; shares compounds with TRPC6 inhibitor; parental HEK293 membrane potential dye fluorescence; maximal acetylcholine challenge after compound addition; signal change vs control, % at 10 µM; 920 tested, 31% active; AID 2779;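 active = membrane potential signal moving either way by over 3 SD of the maximum-effect control, in both duplicate plates, meaning non-specific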
# HEK293 MPD ctr-1: counter-screen for TRPC6 inhibitors: effect in parental HEK293 cells. shares compounds with TRPC6 inhibitor. parental HEK293 membrane potential dye fluorescence. membrane potential signal change, % at 10 µM. 920 tested, 60% active;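 active = membrane potential signal shifting up or down by more than 3 SD of buffer-only wells, on both duplicate plates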
# HEK293 MPD ctr-2: checks TRPC6 modulator effects in parental HEK293 cells | shares compounds with TRPC6 inhibitor | membrane potential dye fluorescence | membrane potential signal change, % at 10 µM | 2,400 tested, 51% active | AID 488924;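 active = membrane potential signal moves up or down beyond 5 SD from buffer-only wells, on both duplicate plates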
# HEK293 MPD ctr 2-2: second check of TRPC6 modulator effects in parental HEK293 cells; AID 488926; inhibition, % at 10 µM; membrane potential dye fluorescence; after compound, maximal acetylcholine stimulation; 2,400 tested, 14% active; shares compounds with TRPC6 inhibitor;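 active = membrane potential signal drops by more than 5 SD from the mean control signal, in both duplicate plates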;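 also: plate controls were acetylcholine ECmax control wells for no effect and buffer only wells for full effect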
# TRPC4/MOR mod: selectivity of TRPC6 modulators against mouse TRPC4; shares compounds with TRPC6 inhibitor; HEK293 TRPC4/mu-opioid, membrane potential fluorescence; percent change from control (negative = decrease, positive = increase), % at 10 µM; 2,400 tested, 69% active; AID 488927;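 active = membrane potential signal moved up or down beyond 5 SD of buffer control wells, in both duplicate plates, actives on both sides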;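 also: plate controls were assay buffer wells for no effect and DAMGO maximal-effect wells for full effect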
# TRPC4/MOR inh 2: second selectivity test of TRPC6 modulators against mouse TRPC4 | inhibition, % at 10 µM | HEK293 TRPC4/mu-opioid, membrane potential dye fluorescence; stimulated with maximal-effect DAMGO | 2,400 tested, 55% active | AID 488928 | shares compounds with TRPC6 inhibitor;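 active = drop in membrane potential signal beyond 5 SD of the control wells in both duplicate plates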;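 also: TRPC4 counter screen for TRPC6 hits run under conditions tuned for TRPC6 not TRPC4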
# TRPC6 block conf: confirmation of mouse TRPC6 inhibitors. inhibition, % at 10 µM. 3,300 tested, 43% active. shares compounds with TRPC6 inhibitor. HEK293-TRPC6, membrane potential dye, ACh-evoked depolarization;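 active = fluorescence ratio falls more than 5 SD below the full-stimulation control mean, in both duplicate runs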;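 also: integrated fluorescence ratio of peak minus minimum over baseline after agonist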
# TRPC6 act conf: confirmation of mouse TRPC6 activators | 2,800 tested, 11% active | activation, % at 10 µM | shares compounds with TRPC6 inhibitor | HEK293-TRPC6 membrane potential dye fluorescence, FDSS;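 active = ratio signal rise beyond 5 SD above unstimulated control wells' mean, seen in both duplicate runs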;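 also: plate controls were buffer EC0 wells for no effect and acetylcholine ECmax response for full effect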
# * marks the source's active call; other numbers are inactive results; i = inactive; nt = not tested or not shown. Rows were chosen to be rich in hits. Some 2.3% of all compounds tested hit in one or more screens of this group.
SMILES,TRPC4 PAM,TRPC6 inhibitor,TRPC4 act,TRPC6 act,TRPC4 block,HEK293 MPD ctr-2,HEK293 MPD ctr 2-2,TRPC4/MOR mod,TRPC4/MOR inh 2,TRPC6 block conf,TRPC6 act conf,others
OCC1(Cc2ccccc2Cl)CCN(C/C=C/c2ccccc2)CC1,i,-5.3*,i,i,i,132%*,i,25%*,60%*,i,nt,
OC(CNC1Cc2ccccc2C1)COc1ccc(Cl)cc1 (configuration not stated),i,i,i,i,i,nt,nt,nt,nt,nt,nt,
O=C(NC1CCCN(Cc2ccc(Cl)cc2)C1)c1ccnc(Cl)c1 (configuration not stated),i,i,i,i,i,nt,nt,nt,nt,nt,nt,
O=C(CCNC(=O)c1ccc(Br)cc1)Nc1ccccc1N1CCCC1,i,i,i,i,i,nt,nt,nt,nt,nt,nt,
O=S(=O)(c1ccccc1)c1nnn2c1nc(NC1CCN(Cc3ccccc3)CC1)c1ccccc12,i,i,i,i,i,nt,nt,nt,nt,nt,nt,
CCOC(=O)N1CCC(N2Cc3cccc(C(=O)Nc4cccc(F)c4)c3C2=O)CC1,i,-9.2*,i,i,i,nt,nt,nt,nt,90%*,i,TRPC4 spec 2=i;TRPC4 spec=i;HEK293 MPD ctr 2-1=-12%*;HEK293 MPD ctr-1=i
N=c1sccn1CC(=O)Nc1cccc(Oc2ccccc2)c1,i,-5.7*,i,i,i,i,i,i,82%*,52%*,i,
C/C(=N\Nc1nc2ccccc2[nH]1)c1ccc2c(c1)OCO2,i,-10*,i,i,-8*,nt,nt,nt,nt,58%*,i,TRPC4 spec 2=40%*;TRPC4 spec=-20%*;HEK293 MPD ctr 2-1=38%*;HEK293 MPD ctr-1=-346%*
CN1CCN(CCCNC(=O)c2ccc3c(Cl)c4c(nc3c2)CCCC4)CC1,i,i,i,i,i,nt,nt,nt,nt,nt,nt,
COc1ccc(NC2CCCN(C(=O)c3cn(C)c4ccccc34)C2)cc1 (configuration not stated),i,i,i,i,i,nt,nt,nt,nt,nt,nt,
O=C(/C=C/c1ccccc1)C1=C(O)C(=O)N(CCO)C1c1ccccc1[N+](=O)[O-] (configuration not stated),i,i,i,13*,i,120%*,i,16%*,i,i,62%*,
Cc1ccc2[nH]c3c(=O)n(CCN4CCOCC4)cnc3c2c1,i,i,i,i,i,nt,nt,nt,nt,nt,nt,
O=C(/C=C/c1ccccc1)N1CCN(CCN2C(=O)c3cccc4cccc(c34)C2=O)CC1,i,i,i,i,i,nt,nt,nt,nt,nt,nt,
O=[N+]([O-])c1ccc(CN2CCCCCC2)cc1,i,i,i,i,i,nt,nt,nt,nt,nt,nt,
O=C(Cn1[nH]c(=O)c2ccccc2c1=O)OCC(=O)N1CCc2ccccc2C1,i,-7.3*,i,i,i,nt,nt,nt,nt,i,nt,TRPC4 spec 2=i;TRPC4 spec=7.2%*;HEK293 MPD ctr 2-1=i;HEK293 MPD ctr-1=4.2%*
CCOc1ccc(C(=O)CN2CCN(S(=O)(=O)c3ccc(OC)cc3)CC2)cc1,i,i,i,i,i,nt,nt,nt,nt,nt,nt,
Oc1ccc(-c2nc3ccccc3s2)c(O)c1,i,-5.4*,i,i,i,i,i,i,i,i,i,
CN(C)CCCNc1nc2sc3c(c2c(=O)n1CCc1ccccc1)CCCCC3,i,-7*,i,i,i,nt,nt,nt,nt,i,i,TRPC4 spec 2=74%*;TRPC4 spec=-11%*;HEK293 MPD ctr 2-1=i;HEK293 MPD ctr-1=i
O=C(CCNS(=O)(=O)c1ccc(Cl)cc1)NCc1cccs1,i,i,i,i,i,nt,nt,nt,nt,nt,nt,
CCOc1ccc(OCc2ccc(C(=O)NC(C)C)o2)cc1,i,i,i,i,i,nt,nt,nt,nt,nt,nt,
CC(C)Cn1c(=O)c(C(=O)Nc2ccncc2)c(O)c2ccccc21,i,-12*,i,i,i,nt,nt,nt,nt,84%*,i,TRPC4 spec 2=i;TRPC4 spec=-15%*;HEK293 MPD ctr 2-1=-84%*;HEK293 MPD ctr-1=i
Cc1nc(N2CCN(C(=O)c3cccs3)CC2)c2c3c(sc2n1)CCCC3,i,i,i,i,i,nt,nt,nt,nt,nt,nt,
CNC(=O)Cn1c(C)cc(=O)c2cccc(OC)c21,i,-6.9*,i,i,i,-471%*,i,-70%*,41%*,40%*,i,
COC(=O)c1c(N)n(CCCN2CCOCC2)c2nc3ccccc3nc12,i,-5.1*,i,i,i,-72%*,i,-16%*,i,i,i,
O=C(C1=COCCO1)N1CCN(C(c2ccccc2)c2ccccc2)CC1,i,-7*,i,i,i,nt,nt,nt,nt,i,nt,TRPC4 spec 2=i;TRPC4 spec=1.6%*;HEK293 MPD ctr 2-1=i;HEK293 MPD ctr-1=1.7%*
O=Cc1ccc2ccc3cccnc3c2n1,i,-9.8*,i,i,i,-386%*,95%*,-60%*,68%*,78%*,i,
NCCSc1c(-c2ccc(F)cc2)[nH]c2ccccc12,i,-6*,i,i,i,i,i,i,83%*,77%*,i,
OCCN1CCN(c2nc(NCc3ccco3)c3ccccc3n2)CC1,i,-6*,i,i,i,-228%*,i,-38%*,57%*,i,i,
COc1cc(C)c(/C=C(\C#N)C(=O)Nc2ccc(C)cc2)cc1C(C)C,i,i,i,i,i,nt,nt,nt,nt,nt,nt,

# Compound activity from PubChem BioAssay.
